FXIa inh: blocks human coagulation factor XIa protease activity | inhibition, % at 5 µM | AID 798 | 0.14% of 220,000 active | purified FXIa, Boc-Glu-Ala-Arg-AMC fluorogenic substrate | P03951;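 active = inhibition of at least 40%; inactive = inhibition below 40%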;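 note: fluorescence of freed AMC excited at 355 nm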
hK5 inh: blocks human kallikrein 5 protease activity. Q9Y337. recombinant hK5, fluorogenic AMC substrate cleavage. inhibition, % at 5 µM. 0.59% of 210,000 active. AID 873;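 active = inhibition of 40% or more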
Thrombin inh: blocks human thrombin protease activity. inhibition, % at 5 µM. alpha-thrombin, Boc-VPR-AMC fluorogenic substrate cleavage. AID 1046. 0.26% of 220,000 active;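 active = inhibition at or above 40%; inactive = inhibition below 40%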
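Assay system: human alpha-thrombin enzyme. Reagent: Boc-VPR-AMC substrate, 15 µM final. Compound dosing: one concentration per compound, 5 µM, with 0.2% DMSO. Incubation: room-temperature reaction. Technique: AMC fluorescence, 355/460 nm. Measure: % inhibition relative to enzyme controls and enzyme-free blanks.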
S1P3 antag-1: antagonists of human S1P3 receptor | inhibition, % at 4.98 µM | CHO S1P3 NFAT-BLA reporter, FRET fluorescence, antagonist mode | 0.27% of 170,000 active | Q99500;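 active = inhibition above the plate cutoff, the mean inhibition of test wells on that plate plus 3 SD, cut at about 28% in these data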;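 note: cells challenged with S1P at its EC80 of 0.8 µM; blue over green emission ratio from cleaved BLA substrate after 4 h stimulation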
FXIIa inh: inhibitors of human coagulation factor XIIa; AID 800; inhibition, % at 5 µM; purified FXIIa, Boc-QGR-AMC fluorogenic substrate, 2 h; 0.3% of 220,000 active; in the data active = inhibition above about 40%
Target sequence (P00748 20-372 limits assumed): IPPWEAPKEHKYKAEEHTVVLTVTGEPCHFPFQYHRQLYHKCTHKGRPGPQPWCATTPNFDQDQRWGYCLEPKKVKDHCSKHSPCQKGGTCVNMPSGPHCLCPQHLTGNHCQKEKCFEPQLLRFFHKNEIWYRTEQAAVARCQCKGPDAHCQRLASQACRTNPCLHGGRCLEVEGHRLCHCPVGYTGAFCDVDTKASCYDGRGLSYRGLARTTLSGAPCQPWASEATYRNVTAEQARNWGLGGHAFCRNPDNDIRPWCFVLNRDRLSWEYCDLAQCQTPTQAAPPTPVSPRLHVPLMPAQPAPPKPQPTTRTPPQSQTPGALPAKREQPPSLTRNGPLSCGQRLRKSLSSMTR
Target sequence (P00748 373-615 limits assumed): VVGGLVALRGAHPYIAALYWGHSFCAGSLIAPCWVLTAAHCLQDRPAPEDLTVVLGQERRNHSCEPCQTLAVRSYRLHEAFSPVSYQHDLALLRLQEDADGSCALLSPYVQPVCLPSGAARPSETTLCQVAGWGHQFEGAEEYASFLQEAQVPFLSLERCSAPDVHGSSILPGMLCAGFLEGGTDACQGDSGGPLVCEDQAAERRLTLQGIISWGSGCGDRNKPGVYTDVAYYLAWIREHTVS
DTT redox prof: compounds producing H2O2 with reducing agent – biochemical, NIH compound library profiling, artefact control for MLSCN library redox annotation, primary screen | activation, % at 10 µM | AID 878 | DTT-dependent redox cycling H2O2, phenol red/HRP absorbance; 100% = 100 µM peroxide control, 0% = buffer | 0.03% of 200,000 active;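 active = activation of at least 50% relative to the plate's high and low controls in the primary single-dose screen; inactive = activation below 50%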;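 note: compound incubated with DTT at 0.8 mM final as the reducing agent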
S1P3 antag-2: confirmation of human S1P3 receptor antagonists. shares compounds with S1P3 antag-1. CHO S1P3 NFAT-BLA reporter, FRET, antagonist mode. inhibition, % at 4.98 µM. 30% of 240 active. AID 1429;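 active = inhibition above the hit threshold that was computed for the earlier primary screen, cut at about 30% in these data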
Each line names hits and unclear results; the compound was inactive in the other large screens (follow-up assays come after a bar, where shown). Hits are enriched below; roughly 1.2% of the tested compounds scored in any of these assays.

CC[C@@H]1C=C(C)C[C@H](C)C[C@H](OC)[C@H]2O[C@@](O)(C(=O)C(=O)N3CCCC[C@H]3C(=O)O[C@H](/C(C)=C/[C@@H]3CC[C@@H](O)[C@H](OC)C3)[C@H](C)[C@@H](O)CC1=O)[C@H](C)C[C@@H]2OC	S1P3 antag-1 89.1 | S1P3 antag-2 104.6
Cc1cc(C)c(C)c(S(=O)(=O)N2CCN(C(=O)CCC(=O)N3CCOCC3)CC2)c1C	S1P3 antag-1 31 (no result: DTT redox prof) | S1P3 antag-2 inactive
Fc1ccc(-c2n[nH]c(=S)c3ccccc23)cc1	S1P3 antag-1 65.0 | S1P3 antag-2 inactive
O=C1S/C(=C/c2ccccc2F)C(=O)N1CCN=C1NS(=O)(=O)c2ccccc21	none
CCN1C(=O)C(CC(=O)Nc2ccccc2)S/C1=N\c1ccccn1 (stereo not drawn)	none
NNC(=O)c1ccc(Cn2cccn2)o1	none (no result: DTT redox prof)
CN1CCN(/N=C/c2ccc(-c3ccc([N+](=O)[O-])cc3Cl)o2)CC1	S1P3 antag-1 54.1 | S1P3 antag-2 inactive
CN(C)CCCN1C(=O)c2cccc3c([N+](=O)[O-])ccc(c23)C1=O	S1P3 antag-1 33.1 | S1P3 antag-2 inactive
Cc1ccccc1NC(=O)/C=C/c1ccc([N+](=O)[O-])s1	S1P3 antag-1 36 | S1P3 antag-2 42
Cc1ccc(/C=N/Nc2ccc(C(=O)O)cc2)s1	S1P3 antag-1 42.2 | S1P3 antag-2 inactive
CCN1/C(=C/c2ccc3cc(C)ccc3[n+]2CC)Sc2ccccc21	S1P3 antag-1 32.6 | S1P3 antag-2 33.6
O=C(O)CC(CC(=O)Nc1ccc(F)c(Cl)c1)c1ccc(Cl)cc1Cl (stereo not drawn)	S1P3 antag-1 59.1 (no result: DTT redox prof) | S1P3 antag-2 inactive
N#C/C(=C\c1ccc(OCc2cccc(C(=O)O)c2)cc1)C(=O)NCc1ccco1	none (no result: DTT redox prof)
Cc1c(C(=O)OCC(=O)NCC2CCCO2)cccc1[N+](=O)[O-] (stereo not drawn)	none (no result: FXIIa inh)
CCN1/C(=C/c2ccc3cc(C)ccc3[n+]2CC)Sc2cc(C)c(C)cc21	S1P3 antag-1 30.6 | S1P3 antag-2 inactive
O=[N+]([O-])c1ccc(C2=NN(c3ccccc3)C(c3ccco3)C2)cc1 (stereo not drawn)	S1P3 antag-1 34 (no result: DTT redox prof) | S1P3 antag-2 46
OC(CN1CCOCC1)c1ccc(F)cc1 (stereo not drawn)	S1P3 antag-1 37.1 | S1P3 antag-2 inactive
CC(C)(C)c1nc2scc(-c3ccc(Br)cc3)c2c(=O)o1	S1P3 antag-1 28.5 | S1P3 antag-2 inactive
CC(C)OC(=O)/C(=C\c1cccc2ccccc12)NC(=O)c1ccccc1	S1P3 antag-1 37 | S1P3 antag-2 inactive
CC1(C)CC(=O)C2=C(C1)N(c1ccc(F)cc1)C(=O)CC2c1cccnc1 (stereo not drawn)	none
Cc1ccc(NC(=O)c2sc(=S)n(-c3cc(C)ccc3F)c2N)cc1	S1P3 antag-1 29.6 | S1P3 antag-2 inactive
Cn1c(C(=O)N2CCCCCC2)cc2c(=O)n(C)c3ccccc3c21	none
CCOC(=O)N=Nc1c2ccccc2c2nc3no[nH]c3nc12	S1P3 antag-1 30.6 | S1P3 antag-2 109.4
O=C(NCCN1CCOCC1)c1c[nH]c2ccc(S(=O)(=O)N3CCOCC3)cc2c1=O	none
COC(=O)c1ccccc1N1CCS(=O)(=O)CC1	none
O=C(CSc1nc(C2CC2)nc2c1cnn2-c1ccccc1)Nc1c[nH]c(=O)[nH]c1=O	none
OCc1cc(-c2ccc(Cl)c(Cl)c2)on1	none
CC1CCN(S(=O)(=O)c2ccc3c(c2)c(=O)c(C(=O)NCc2ccco2)cn3C)CC1	none
O=C(c1cc2ccccc2o1)N1CCN(S(=O)(=O)/C=C/c2ccccc2)CC1	none
CSc1ccccc1C(=O)NCCOc1cccc(C)c1	S1P3 antag-1 38.9 (no result: FXIIa inh) | S1P3 antag-2 inactive

Screening data: PubChem, several laboratories
